Shown is part of a subset that was picked to be rich in hits.
INS-1E ATP HTS – preserves ATP levels in cytokine-treated INS-1E cells | INS-1E cytokine-induced death, ATP luminescence, 48 h; normalised: neutral wells 0, positive control 100 | protection from cytokine-induced ATP loss, % at 10 µM | hit rate 0.1% among 20,000 | AID 488910;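 active means mean replicate protection from cytokine-induced ATP loss at least 50% and at least 75% of replicates each reaching 50%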
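Assay system: INS-1E rat insulinoma cells. Amount: 8000 cells per well. Medium: phenol-red-free RPMI with 5% fetal bovine serum. Reagent: IL-1β, TNF-α and IFN-γ cytokine mix. Doses: one compound concentration, pin transfer. Schedule: 48 h co-treatment, 10 min post-lysis read. Detection: CellTiter-Glo luminescence measuring cellular ATP.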
T cruzi intra – inhibitors of intracellular Trypanosoma cruzi. intracellular Trypanosoma cruzi in host cells, plate reader. AID 651903. activity score (inhibition), % at 5.01 µM. hit rate 4.9% among 22,000; in the data active means activity score above about 55%;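 further: parasites and compound incubated about four days before reading; 0% = median of neutral control wells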
A1 apoptosis 2 – blocks A1, raising caspase activity | MEF A1-2A-BIM cells, caspase-Glo luminescence, 3 h; percent of clofoctol response, DMSO zero | 24,000 tested, under 10 active | caspase activation, % (concentration not given with the values) | AID 2465; in the data active means caspase activation above about 5.9%
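system = A1-2A-BIM-expressing MEF cells | quantity = 2500 MEF cells/well | dosing = 50 nL compound per well, pinned | schedule = overnight cell settling, then 3 h compound exposure, 37 °C | signal = luminescence from DEVD-luciferin Caspase-Glo reagent, 1:1 in 50 mM HEPES, 1 h RT | read-out = Caspase-3/7 activation, seen as rise in luminescence signal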
Starred values were filed as active, the others as inactive; · = no result given.

SMILES | INS-1E ATP HTS | T cruzi intra | A1 apoptosis 2
O=C(NO)c1ccc(C(=O)N/N=C/c2ccco2)cc1 | -4.2 | 4.2 | -0.9
O=C(CCCCCC(=O)Nc1ccccc1O)N/N=C\c1cc(O)ccc1O | 45.3 | 38.1 | 0.2
C=C(C)[C@@H]1CC=C(/C=N/NC(=O)CCCCC(=O)NO)CC1 | 2.9 | 26.7 | ·
C[C@@H]1CN([C@H](C)CO)C(=O)Cc2cc(NC(=O)Nc3ccc(F)cc3)ccc2O[C@@H]1CN(C)Cc1ccc(Oc2ccccc2)cc1 | -53.2 | 71.3* | -0.1
COc1ccc([C@H]2C=C(C(=O)NCc3ccccc3)O[C@@H](OCc3ccc(CO)cc3)C2)cc1 | · | · | 0.7
O=C(N/N=C/c1cccc2ccccc12)c1ccccn1 | 3.6 | -16.4 | -6.0
C[C@H](CO)N1C[C@H](C)[C@H](CN(C)Cc2ccc(C(=O)Nc3ccccc3N)cc2)Oc2ccc(N(C)C)cc2CC1=O | 65.2* | 59.0* | ·
COc1ccc(S(=O)(=O)Nc2ccc3c(c2)CC(=O)N([C@@H](C)CO)C[C@@H](C)[C@@H](CN(C)Cc2ccc(Cl)c(Cl)c2)O3)cc1 | -39.4 | 63.2* | ·
O=C1O[C@H](c2ccccc2)[C@H](c2ccccc2)N2[C@H]1[C@@H](C(=O)N1CCCCCCC1)[C@]1(C(=O)Nc3ccc(C#CCCO)cc31)[C@H]2c1ccccc1OCCO | · | · | 0.3
C[C@@H]1CN([C@@H](C)CO)C(=O)Cc2cc(NS(=O)(=O)c3ccc(F)cc3)ccc2O[C@H]1CN(C)Cc1ccc(Oc2ccccc2)cc1 | · | · | 0.6
C[C@@H]1CN([C@@H](C)CO)C(=O)c2cc(NC(=O)Nc3ccc4c(c3)OCO4)ccc2O[C@@H]1CN(C)Cc1ccc(C(=O)Nc2ccccc2N)cc1 | 4.4 | 46.1 | ·
COc1ccc(/C=N/NC(=O)CCCCCC(=O)Nc2ccccc2O)cc1 | 7.8 | 6.1 | 0.4
COc1cc(/C=N/NC(=O)c2ccccc2O)cc(OC)c1OC | -41.0 | -32.6 | 0.1
CC(/C=C/C(=O)NO)=C\c1cccc(OCc2ccc(COc3ccc4ccncc4c3)cc2)c1 | · | · | -0.4
C[C@H](CO)N1C[C@H](C)[C@@H](CN(C)Cc2ccc(C(F)(F)F)cc2)Oc2c(NC(=O)Nc3ccc(F)cc3)cccc2C1=O | -35.8 | 74.4* | -0.4
C[C@H](CO)N1C[C@H](C)[C@H](CN(C)S(=O)(=O)c2cccs2)Oc2ncc(C#Cc3cccc(F)c3)cc2C1=O | · | 71.3* | ·
C[C@H](CO)N1C[C@H](C)[C@H](CN(C)Cc2ccc(Oc3ccccc3)cc2)Oc2c(NC(=O)c3cnccn3)cccc2C1=O | -29.1 | 68.8* | -0.5
C[C@@H]1CN([C@H](C)CO)C(=O)c2cccc(NC(=O)c3cnccn3)c2O[C@H]1CN(C)Cc1ccc(Oc2ccccc2)cc1 | -21.8 | 33.2 | ·
Cc1ccccc1/C=N/NC(=O)c1ccccc1O | -28.4 | -13.4 | -6.5
C[C@@H]1CN([C@@H](C)CO)C(=O)Cc2cc(NC(=O)Nc3ccc4c(c3)OCO4)ccc2O[C@@H]1CN(C)Cc1ccc(Cl)c(Cl)c1 | -39.9 | 46.9 | ·
O=C(CCCCCCC(=O)N/N=C/C1=CCCCC1)NO | · | · | -0.3
C[C@H]1CN([C@@H](C)CO)C(=O)c2cc(NC(=O)Nc3cccc4ccccc34)ccc2O[C@H]1CN(C)S(=O)(=O)c1ccc(F)cc1 | -14.9 | 64.8* | ·
C[C@@H]1CN([C@@H](C)CO)C(=O)c2cccc(NC(=O)Nc3ccc4c(c3)OCO4)c2O[C@@H]1CN(C)Cc1ccc(C(=O)Nc2ccccc2N)cc1 | 21.8 | 54.4 | 0.1
C[C@@H]1CN([C@@H](C)CO)C(=O)c2cccc(NC(=O)Nc3ccc4c(c3)OCO4)c2O[C@H]1CN(C)Cc1ccc(C(=O)Nc2ccccc2N)cc1 | -1.1 | 67.5* | 1.3
C[C@@H]1CN([C@@H](C)CO)C(=O)c2cc(NC(=O)Nc3ccc4c(c3)OCO4)ccc2O[C@@H](C)CCCCO[C@H]1CN(C)Cc1ccc(C(F)(F)F)cc1 | · | · | -1.0
SMILES | INS-1E ATP HTS | T cruzi intra | A1 apoptosis 2
O=C(N/N=C/c1c(F)c(F)c(F)c(F)c1F)c1ccccc1O | -36.9 | -11.1 | -2.4
O=C1c2ccccc2C(=O)N1[C@@H]1CCCN(Cc2ccc(OCCO)cc2)C1 | · | · | 1.0
Cc1ccc(S(=O)(=O)Nc2cccc3c2O[C@@H](CN(C)Cc2ccc(C(=O)Nc4ccccc4N)cc2)[C@@H](C)CN([C@@H](C)CO)C3=O)cc1 | 8.0 | 64.4* | -0.8
Cc1ccc(/C=N/NC(=O)CCCCCC(=O)NO)o1 | 107.5* | 7.4 | ·
C[C@@H]1CN([C@@H](C)CO)C(=O)c2cccc(NC(=O)Nc3ccc(C(F)(F)F)cc3)c2O[C@H]1CN(C)Cc1ccc2c(c1)OCO2 | -60.3 | 89.8* | ·
C[C@@H]1CN([C@H](C)CO)C(=O)c2cc(NS(=O)(=O)c3ccccc3)ccc2O[C@H]1CN(C)CC1CCCCC1 | -2.9 | -3.3 | ·
C[C@H](CO)N1C[C@H](C)[C@@H](CN(C)Cc2ccc(C(=O)Nc3ccccc3N)cc2)Oc2ccc(NC(=O)Cn3cnnn3)cc2C1=O | -10.9 | 69.0* | ·
C[C@@H]1CN([C@H](C)CO)C(=O)Cc2cc(NS(=O)(=O)c3ccc(Cl)cc3)ccc2O[C@H]1CN(C)Cc1ccc2c(c1)OCO2 | -5.8 | 64.5* | 0.9
Cc1ccc(S(=O)(=O)Nc2ccc3c(c2)CC(=O)N([C@H](C)CO)C[C@@H](C)[C@@H](CN(C)Cc2ccc(C(=O)Nc4ccccc4N)cc2)O3)cc1 | -5.9 | 59.7* | -0.4
O=C(NO)c1cccc(C(=O)N/N=C/c2ccccc2[N+](=O)[O-])c1 | -7.2 | -4.3 | -4.5
Cc1ccc(O)c(/C=N/NC(=O)c2cccc(C(=O)NO)c2)c1 | -2.4 | -44.6 | -0.8
C[C@@H]1CN([C@H](C)CO)C(=O)Cc2cc(NC(=O)Nc3ccc(C(F)(F)F)cc3)ccc2O[C@H]1CN(C)C(=O)Nc1ccc(C(F)(F)F)cc1 | -30.0 | -15.1 | -0.4
O=S(=O)(NC1CCN(Cc2cccc(OCCO)c2)CC1)c1cc(C(F)(F)F)ccc1Cl | · | · | -1.0
